Assay results reported in ChEMBL document CHEMBL1134576, “Discovery of potent antagonists of leukocyte function-associated antigen-1/intercellular adhesion molecule-1 interaction. 3. Amide (C-ring) structure-activity relationship and improvement of overall properties of arylthio cinnamides” (J Med Chem, 2001).
Converted amounts (≈) assume the structure as drawn. “And” between values parts separate entries of the source, which are not always exact repeats. Equal entries are not always repeated.

Legend:
[1] = target: Intercellular adhesion molecule (ICAM-1), Integrin alpha-L/beta-2 (Homo sapiens, UniProt P05107+P20701); test: Ability to antagonise the Leukocyte function-associated Antigen-1/ Intracellular Adhesion molecule-1 interaction (LFA-1/ICAM-1); assay type: functional
Sequence of Intercellular adhesion molecule (ICAM-1), Integrin alpha-L/beta-2 (P20701 whole entry, the tested form may be a part): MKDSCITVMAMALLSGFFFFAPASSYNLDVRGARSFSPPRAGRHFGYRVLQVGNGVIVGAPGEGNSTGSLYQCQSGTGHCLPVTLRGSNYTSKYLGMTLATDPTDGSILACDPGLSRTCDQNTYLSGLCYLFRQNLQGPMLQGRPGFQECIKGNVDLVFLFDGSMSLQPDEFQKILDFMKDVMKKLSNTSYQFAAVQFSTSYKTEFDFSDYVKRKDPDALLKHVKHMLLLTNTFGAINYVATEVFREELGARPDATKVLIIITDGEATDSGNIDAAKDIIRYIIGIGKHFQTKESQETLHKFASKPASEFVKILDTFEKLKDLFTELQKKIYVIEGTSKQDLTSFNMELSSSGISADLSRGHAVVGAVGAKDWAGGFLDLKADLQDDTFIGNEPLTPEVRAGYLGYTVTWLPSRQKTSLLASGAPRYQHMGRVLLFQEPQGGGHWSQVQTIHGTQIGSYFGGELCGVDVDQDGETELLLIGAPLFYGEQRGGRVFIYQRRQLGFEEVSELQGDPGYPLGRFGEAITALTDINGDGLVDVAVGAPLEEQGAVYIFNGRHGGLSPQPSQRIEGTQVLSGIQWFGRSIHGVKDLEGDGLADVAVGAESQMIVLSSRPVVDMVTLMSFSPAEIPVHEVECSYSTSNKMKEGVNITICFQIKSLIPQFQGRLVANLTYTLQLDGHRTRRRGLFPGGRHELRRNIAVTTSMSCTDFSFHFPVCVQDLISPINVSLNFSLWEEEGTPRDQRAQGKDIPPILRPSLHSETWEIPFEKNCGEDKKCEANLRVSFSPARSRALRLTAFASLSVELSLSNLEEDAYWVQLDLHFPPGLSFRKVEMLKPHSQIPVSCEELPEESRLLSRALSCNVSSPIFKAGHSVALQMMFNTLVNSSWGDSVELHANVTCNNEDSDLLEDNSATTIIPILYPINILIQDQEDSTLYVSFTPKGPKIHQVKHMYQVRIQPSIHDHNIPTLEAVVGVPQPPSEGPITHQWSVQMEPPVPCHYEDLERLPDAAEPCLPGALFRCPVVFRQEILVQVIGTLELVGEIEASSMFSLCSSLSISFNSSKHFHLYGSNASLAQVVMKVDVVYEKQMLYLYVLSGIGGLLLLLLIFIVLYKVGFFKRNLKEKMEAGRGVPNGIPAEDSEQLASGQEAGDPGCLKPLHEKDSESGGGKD
Sequence of Intercellular adhesion molecule (ICAM-1), Integrin alpha-L/beta-2 (P05362 whole entry, further chain, the tested form may be a part): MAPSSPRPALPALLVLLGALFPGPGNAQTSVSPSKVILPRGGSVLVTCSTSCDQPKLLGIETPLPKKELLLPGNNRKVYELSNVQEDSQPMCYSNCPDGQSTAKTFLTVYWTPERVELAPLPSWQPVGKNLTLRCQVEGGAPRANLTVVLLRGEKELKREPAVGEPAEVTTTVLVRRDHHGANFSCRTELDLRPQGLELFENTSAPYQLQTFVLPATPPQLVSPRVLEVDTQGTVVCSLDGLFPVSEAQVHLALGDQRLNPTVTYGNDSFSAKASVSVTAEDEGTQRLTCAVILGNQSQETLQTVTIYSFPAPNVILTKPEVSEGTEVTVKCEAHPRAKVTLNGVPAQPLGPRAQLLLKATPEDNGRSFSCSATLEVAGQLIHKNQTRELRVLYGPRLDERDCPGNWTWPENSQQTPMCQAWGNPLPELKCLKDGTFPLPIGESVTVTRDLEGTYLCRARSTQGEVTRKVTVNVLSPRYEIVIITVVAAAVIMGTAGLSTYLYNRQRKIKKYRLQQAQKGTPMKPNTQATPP
Sequence of Intercellular adhesion molecule (ICAM-1), Integrin alpha-L/beta-2 (P05107 whole entry, the tested form may be a part): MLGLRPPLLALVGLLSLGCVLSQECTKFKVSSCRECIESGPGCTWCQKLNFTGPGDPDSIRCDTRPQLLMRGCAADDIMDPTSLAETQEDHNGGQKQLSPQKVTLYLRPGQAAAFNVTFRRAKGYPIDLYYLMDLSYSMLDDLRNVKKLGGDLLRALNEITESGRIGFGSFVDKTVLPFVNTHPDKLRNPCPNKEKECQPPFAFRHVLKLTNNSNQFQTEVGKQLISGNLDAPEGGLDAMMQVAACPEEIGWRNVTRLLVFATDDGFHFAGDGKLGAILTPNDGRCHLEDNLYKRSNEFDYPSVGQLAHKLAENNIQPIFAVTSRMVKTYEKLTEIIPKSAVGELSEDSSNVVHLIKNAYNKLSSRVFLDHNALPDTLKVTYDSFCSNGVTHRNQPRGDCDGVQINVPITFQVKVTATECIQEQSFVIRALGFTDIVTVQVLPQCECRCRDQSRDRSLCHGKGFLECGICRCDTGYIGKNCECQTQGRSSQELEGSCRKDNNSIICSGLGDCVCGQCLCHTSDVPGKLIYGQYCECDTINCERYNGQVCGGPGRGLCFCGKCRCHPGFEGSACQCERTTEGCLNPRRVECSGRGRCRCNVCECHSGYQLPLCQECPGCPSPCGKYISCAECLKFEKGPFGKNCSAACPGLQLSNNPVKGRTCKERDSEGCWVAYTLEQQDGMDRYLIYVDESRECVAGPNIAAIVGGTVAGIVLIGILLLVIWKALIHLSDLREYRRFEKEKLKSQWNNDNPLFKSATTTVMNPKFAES

Rattus norvegicus [2] = test: mean arterial pressure in a rat model of reperfusion after 5 min at 50 mg/kg dose; assay type: functional, Artery
Rattus norvegicus [3] = test: heart rate pressure in a rat model of reperfusion after 60 min at 3 mg/kg dose; assay type: functional
Rattus norvegicus [4] = test: rate pressure product in a rat model of ischemia immediately prior to the occlusion at 3 mg/kg dose; assay type: functional
Rattus norvegicus [5] = test: Clearance after intravenous dose in rat; conditions: in vivo
[6] = Clearance after intravenous dose in rat; conditions: in vivo, CL
Rattus norvegicus [7] = test: heart rate in a rat model of ischemia after 15 min at 3 mg/kg dose; assay type: functional
Rattus norvegicus [8] = test: rate pressure product in a rat model of reperfusion after 120 min at 50 mg/kg dose; assay type: functional
Rattus norvegicus [9] = test: rate pressure product in a rat model of ischemia immediately prior to the occlusion at 50 mg/kg dose; assay type: functional
Rattus norvegicus [10] = test: heart rate in a rat model of reperfusion after 5 min at 50 mg/kg dose; assay type: functional
Rattus norvegicus [11] = test: Half life period after intravenous dose in rat; assay type: ADME, organism-based; conditions: in vivo
Procedure, shortened: (§1)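 Rats (n = 4/group) received 5 mg/kg either iv as a slow jugular bolus or po by gavage. The terminal-phase rate constant gave t1/2 and AUC extrapolated to infinity. F compares oral with iv AUC.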

Rattus norvegicus [12] = test: mean arterial pressure in a rat model of reperfusion after 180 min at 3 mg/kg dose; assay type: functional, Artery
Rattus norvegicus [13] = test: heart rate in a rat model of reperfusion after 60 min at 50 mg/kg dose; assay type: functional
Rattus norvegicus [14] = test: rate pressure product in a rat model of ischemia after 15 min at 50 mg/kg dose; assay type: functional
Rattus norvegicus [15] = test: rate pressure product in a rat model of reperfusion after 60 min at 3 mg/kg dose; assay type: functional
Rattus norvegicus [16] = test: rate pressure product in a rat model of reperfusion after 180 min at 3 mg/kg dose; assay type: functional
Rattus norvegicus [17] = test: rate pressure product in a rat model of reperfusion after 5 min at 3 mg/kg dose; assay type: functional
Rattus norvegicus [18] = test: heart rate pressure in a rat model of reperfusion after 5 min at 3 mg/kg dose; assay type: functional
Rattus norvegicus [19] = test: heart rate in a rat model of ischemia immediately prior to the occlusion at 3 mg/kg dose; assay type: functional
Rattus norvegicus [20] = test: rate pressure product in a rat model of reperfusion after 5 min at 50 mg/kg dose; assay type: functional
Rattus norvegicus [21] = test: mean arterial pressure in a rat model of ischemia after 15 min at 3 mg/kg dose; assay type: functional, Artery
Rattus norvegicus [22] = test: mean arterial pressure in a rat model of reperfusion after 5 min at 3 mg/kg dose; assay type: functional, Artery
Canis familiaris [23] = test: Mean residence time after po dose in dog; conditions: in vivo
Rattus norvegicus [24] = test: mean arterial pressure in a rat model of ischemia after 15 min at 50 mg/kg dose; assay type: functional, Artery
Rattus norvegicus [25] = test: mean arterial pressure in a rat model of reperfusion after 120 min at 3 mg/kg dose; assay type: functional, Artery
Rattus norvegicus [26] = test: heart rate in a rat model of ischemia after 15 min at 50 mg/kg dose; assay type: functional
Rattus norvegicus [27] = test: heart rate in a rat model of ischemia immediately prior to the occlusion at 50 mg/kg dose; assay type: functional
Rattus norvegicus [28] = test: mean arterial pressure in a rat model of reperfusion after 180 min at 50 mg/kg dose; assay type: functional, Artery
Rattus norvegicus [29] = test: heart rate in a rat model of reperfusion after 180 min at 50 mg/kg dose
Rattus norvegicus [30] = test: mean arterial pressure in a rat model of reperfusion after 120 min at 50 mg/kg dose; assay type: functional, Artery
Canis familiaris [31] = test: Cmax value after po dose in dog; conditions: in vivo
Rattus norvegicus [32] = test: mean arterial pressure in a rat model of reperfusion after 60 min at 3 mg/kg dose; assay type: functional, Artery
Rattus norvegicus [33] = test: heart rate pressure in a rat model of reperfusion after 180 min at 3 mg/kg dose; assay type: functional
Rattus norvegicus [34] = test: rate pressure product in a rat model of reperfusion after 180 min at 50 mg/kg dose; assay type: functional
Rattus norvegicus [35] = test: heart rate in a rat model of reperfusion after 120 min at 50 mg/kg dose
Rattus norvegicus [36] = test: mean arterial pressure in a rat model of ischemia immediately prior to the occlusion at 50 mg/kg dose; assay type: functional, Artery
JY = test: Inhibition of JY8 cell adhesion process (The assay was run with 1% fetal bovine serum); assay type: functional, cell-based; conditions: Homo sapiens, JY-8
Procedure, shortened: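 JY-8 cells […] in the presence of 1% fetal bovine serum. Six concentrations from 6.4 × 10^-9 to 2 × 10^-5 were run in duplicate. IC50 is the mean of repeat measurements, with the range given.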

Rattus norvegicus [37] = test: rate pressure product in a rat model of ischemia after 15 min at 3 mg/kg dose; assay type: functional
[38] = Mean residence time after po dose in rat; assay type: ADME, organism-based; conditions: in vivo; procedure, shortened: as §1
Rattus norvegicus [39] = test: Cmax value after po dose in rat; assay type: ADME, organism-based; set-up: route oral; conditions: in vivo; procedure, shortened: as §1
[40] = Oral bioavailability in rat; assay type: ADME, organism-based; conditions: in vivo; procedure, shortened: as §1
Rattus norvegicus [41] = test: heart rate pressure in a rat model of reperfusion after 120 min at 3 mg/kg dose; assay type: functional
Rattus norvegicus [42] = test: mean arterial pressure in a rat model of ischemia immediately prior to the occlusion at 3 mg/kg dose; assay type: functional, Artery
Rattus norvegicus [43] = test: rate pressure product in a rat model of reperfusion after 120 min at 3 mg/kg dose; assay type: functional
Rattus norvegicus [44] = test: rate pressure product in a rat model of reperfusion after 60 min at 50 mg/kg dose; assay type: functional
Rattus norvegicus [45] = test: mean arterial pressure in a rat model of reperfusion after 60 min at 50 mg/kg dose; assay type: functional, Artery
[46] = Clearance after iv dose in rat; conditions: in vivo
[47] = Half life period after iv dose in rat; assay type: ADME, organism-based; conditions: in vivo; procedure, shortened: as §1
[48] = Percent oral bioavailability after po dose; assay type: ADME, organism-based; conditions: eutheria, in vivo
[49] = Cmax value after po dose; assay type: ADME, organism-based; set-up: route oral; conditions: in vivo

## CC(C)c1ccccc1Sc1ccc(/C=C/C(=O)N2CCC(S(=O)(=O)O)CC2)cc1[N+](=O)[O-]
[1]
  IC50: 90 nM

## O=C(O)C1CCCN(C(=O)/C=C/c2ccc(Sc3ccc4c(c3)OCCO4)c(C(F)(F)F)c2)C1 (configuration not stated)
Rattus norvegicus [2]
  MAP: 105 mmHg
Rattus norvegicus [3]
  HR: 382 beats min-1
Rattus norvegicus [4]
  RPP: 46400 mmHg beats min-1
Rattus norvegicus [5]
  clearance: 5.67 mL/min/kg
[6]
  clearance: 4.83 mL/min/kg
Rattus norvegicus [7]
  HR: 391 beats min-1
Rattus norvegicus [8]
  RPP: 38100 mmHg beats min-1
Rattus norvegicus [9]
  RPP: 54000 mmHg beats min-1
Rattus norvegicus [10]
  HR: 382 beats min-1
Rattus norvegicus [11]
  T1/2: 2.3 h and 5.7 h
Rattus norvegicus [12]
  MAP: 95 mmHg
Rattus norvegicus [13]
  HR: 396 beats min-1
Rattus norvegicus [14]
  RPP: 42700 mmHg beats min-1
Rattus norvegicus [15]
  RPP: 38100 mmHg beats min-1
[1]
  IC50: 25 nM
Rattus norvegicus [16]
  RPP: 35100 mmHg beats min-1
Rattus norvegicus [17]
  RPP: 37500 mmHg beats min-1
Rattus norvegicus [18]
  HR: 379 beats min-1
Rattus norvegicus [19]
  HR: 393 beats min-1
Rattus norvegicus [20]
  RPP: 40200 mmHg beats min-1
Rattus norvegicus [21]
  MAP: 107 mmHg
Rattus norvegicus [22]
  MAP: 98 mmHg
Canis familiaris [23]
  MRT: 5.7 h
Rattus norvegicus [24]
  MAP: 105 mmHg
Rattus norvegicus [25]
  MAP: 85 mmHg
Rattus norvegicus [26]
  HR: 400 beats min-1
Rattus norvegicus [27]
  HR: 419 beats min-1
Rattus norvegicus [28]
  MAP: 80 mmHg
Rattus norvegicus [29]
  HR: 399 beats min-1
Rattus norvegicus [30]
  MAP: 96 mmHg
Canis familiaris [31]
  Cmax: 3700 ng/mL
Rattus norvegicus [32]
  MAP: 99 mmHg
Rattus norvegicus [33]
  HR: 376 beats min-1
Rattus norvegicus [34]
  RPP: 32000 mmHg beats min-1
Rattus norvegicus [35]
  HR: 397 beats min-1
Rattus norvegicus [36]
  MAP: 128 mmHg
JY
  IC50: 140 nM
Rattus norvegicus [37]
  RPP: 41800 mmHg beats min-1
[38]
  MRT: 5 h
Rattus norvegicus [39]
  Cmax: 1.5 ug m l-1
[40]
  F: 29% and 55%
Rattus norvegicus [41]
  HR: 371 beats min-1
Rattus norvegicus [42]
  MAP: 118 mmHg
Rattus norvegicus [43]
  RPP: 31800 mmHg beats min-1
Rattus norvegicus [44]
  RPP: 46700 mmHg beats min-1
Rattus norvegicus [45]
  MAP: 118 mmHg

## CC(C)c1ccccc1Sc1ccc(/C=C/C(=O)N2CCN(C(=O)c3ccncc3)CC2)cc1[N+](=O)[O-]
[1]
  IC50: 66 nM
JY
  IC50: 20 nM

## O=C(O)C1CCN(C(=O)/C=C/c2ccc(Sc3ccc4c(c3)OCCO4)c(C(F)(F)F)c2)CC1
[1]
  IC50: 30 nM
[46]
  clearance: 2 mL/min/kg
[47]
  half-life: 3.9 h
JY
  IC50: 150 nM
[38]
  MRT: 6.7 h
Rattus norvegicus [39]
  Cmax: 2.8 ug m l-1
[40]
  bioavailability: 39%

## CNC(=O)N1CCN(C(=O)/C=C/c2ccc(Sc3ccccc3C(C)C)c([N+](=O)[O-])c2)CC1
[1]
  IC50: 25 nM

## CC(C)c1ccccc1Sc1ccc(/C=C/C(=O)N2CCC(C(=O)O)CC2)cc1[N+](=O)[O-]
[1]
  IC50: 31 nM
[46]
  clearance: 13.2 mL/min/kg
[47]
  half-life: 1.15 h
JY
  IC50: 165 nM
[38]
  MRT: 3.5 h
Rattus norvegicus [39]
  Cmax: 0.5 ug m l-1
[40]
  bioavailability: 21%

## CC(C)c1ccccc1Sc1ccc(/C=C/C(=O)N2CCNC(CO)C2)cc1[N+](=O)[O-] (configuration not stated)
[1]
  IC50: 280 nM
[46]
  clearance: 53.3 mL/min/kg
[47]
  half-life: 1.9 h
Water solubility
  Solubility: 5 µg/mL (≈ 11.3 µM)
Rattus norvegicus [39]
  Cmax: 0 ug m l-1
[40]
  bioavailability: 0%

## CC(=O)N1CCN(C(=O)/C=C/c2ccc(Sc3ccccc3C(C)C)c([N+](=O)[O-])c2)CC1C(=O)O (configuration not stated)
[1]
  IC50: 680 nM

## CC(C)c1ccccc1Sc1ccc(/C=C/C(=O)N2CCC3(CC2)OCCO3)cc1[N+](=O)[O-]
[1]
  IC50: 55 nM

## COC(=O)N1CCN(C(=O)/C=C/c2ccc(Sc3ccccc3C(C)C)c([N+](=O)[O-])c2)C(C(=O)O)C1 (configuration not stated)
[1]
  IC50: 130 nM

## CC(C)c1ccccc1Sc1ccc(/C=C/C(=O)N2CCOC(c3nnn[nH]3)C2)cc1[N+](=O)[O-] (configuration not stated)
[1]
  IC50: 20 nM
JY
  IC50: 2 nM

## COC(=O)C1CN(C(=O)/C=C/c2ccc(Sc3ccccc3C(C)C)c([N+](=O)[O-])c2)CCN1C (configuration not stated)
[1]
  IC50: 45 nM
JY
  IC50: 110 nM

## COC(=O)C1CN(C(=O)/C=C/c2ccc(Sc3ccccc3C(C)C)c([N+](=O)[O-])c2)CCN1 (configuration not stated)
[1]
  IC50: 60 nM
JY
  IC50: 98 nM

## CC(C)c1ccccc1Sc1ccc(/C=C/C(=O)N2CCC(=O)CC2)cc1[N+](=O)[O-]
[1]
  IC50: 60 nM
JY
  IC50: 240 nM

## CC(C)c1ccccc1Sc1ccc(/C=C/C(=O)N2CCCC(C(=O)O)C2)cc1[N+](=O)[O-] (configuration not stated)
[1]
  IC50: 30 nM
[46]
  clearance: 35 mL/min/kg
[47]
  half-life: 0.4 h
JY
  IC50: 90 nM
[38]
  MRT: 11.3 h
Rattus norvegicus [39]
  Cmax: 0.45 ug m l-1
[40]
  bioavailability: 19%

## CC(C)c1ccccc1Sc1ccc(/C=C/C(=O)N2CC=CC2C(=O)O)cc1C(F)(F)F (configuration not stated)
[1]
  IC50: 130 nM

## CC(C)c1ccccc1Sc1ccc(/C=C/C(=O)N2CCN(C)CC2)cc1[N+](=O)[O-]
[1]
  IC50: 130 nM

## COC(=O)C1CNCCN1C(=O)/C=C/c1ccc(Sc2ccccc2C(C)C)c([N+](=O)[O-])c1 (configuration not stated)
[1]
  IC50: 340 nM

## CC(C)c1ccccc1Sc1ccc(/C=C/C(=O)N2CCNCC2)cc1[N+](=O)[O-]
[1]
  IC50: 450 nM

## CC(C)c1ccccc1Sc1ccc(/C=C/C(=O)N2CCNC(C(=O)N(C)C)C2)cc1[N+](=O)[O-] (configuration not stated)
[1]
  IC50: 75 nM

## CC(=O)N1CCN(C(=O)/C=C/c2ccc(Sc3ccccc3C(C)C)c([N+](=O)[O-])c2)CC1 [A-286982]
[48]
  bioavailability: 0%
[49]
  Cmax: 0 ug m l-1
Water solubility
  Solubility: < 1 µg/mL
Clearance after iv dose
  clearance: 45 mL/min/kg
